Experiments:
Conditions in all cases: in vivo
[1] = Drug excretion in feces of female cynomolgus monkey treated with [14C]sunitinib at 6 mg/kg, po administered as single dose by liquid scintillation counting; format: ADME, organism-based, Macaca fascicularis; design: dose 6 mg/kg, dosed compound name [14C]Sunitinib, route oral
Method in brief: (§1)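 Cynomolgus monkeys given one oral gavage dose of [14C]sunitinib L-malate, 6 mg/kg (37 µCi/kg). Urine collected at 0-4, 4-8 and 8-24 h, feces at 0-8 and 8-24 h, then both daily to 14 days; samples stored at -80 °C. Duplicate urine aliquots counted by liquid scintillation; homogenized feces combusted before counting.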

[2] = Drug excretion in feces of male cynomolgus monkey treated with [14C]sunitinib at 6 mg/kg, po administered as single dose by liquid scintillation counting; format: ADME, organism-based, Macaca fascicularis; design: dose 6 mg/kg, dosed compound name [14C]Sunitinib, route oral; method in brief: as §1
[3] = Drug excretion in feces of human treated with [14C]sunitinib at 50 mg, po administered as single dose by liquid scintillation counting

Compound recovery [1] [%] | Compound recovery [2] [%] | Compound recovery [3] | Compound
29.3 | 30.7 |  | CCNCCNC(=O)c1c(C)[nH]c(C=C2C(=O)Nc3ccc(F)cc32)c1C (mixture of isomers)
6.2 | 6.3 | metabolite_not_detected | Cc1[nH]c(/C=C2\C(=O)Nc3ccc(F)cc32)c(C)c1C(=O)NCC(=O)O

— ChEMBL document CHEMBL3525900, “Pharmacokinetics, distribution, and metabolism of [14C]sunitinib in rats, monkeys, and humans” (Drug Metab Dispos, 2012)
